Assay results as given in ChEMBL document CHEMBL1125406, “Structure-activity relationships for inhibition of papain by peptide Michael acceptors” (J Med Chem, 1992).

Columns and labels:
[1] = Compound was evaluated for the ratio of apparent inactivation rate constant k2 to apparent binding constant Ki; conditions: read-out: k2 / Ki
Procedure, shortened: (§1)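 Mercurial papain activated with L-cysteine for 45 min at 25 °C in 50 mM phosphate, 1 mM EDTA, pH 6.2. Papain (0.11 μM) was incubated at 25 °C and pH 6.2, in 20% CH3CN, with excess inhibitor. Aliquots taken about every 10 min were diluted 10-fold into buffer containing 2 mM Cbz-Gly-ONp. Residual activity was read at 340 nm, corrected for spontaneous hydrolysis, and analysed by Kitz–Wilson plot.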

[2] = biological target: T1, Papain (Carica papaya) (UniProt P00784); experiment: Compound was evaluated for papain inactivation. [I] is the inhibitor concentration; 1-8; format: functional; procedure, shortened: as §1
T1 sequence (whole entry): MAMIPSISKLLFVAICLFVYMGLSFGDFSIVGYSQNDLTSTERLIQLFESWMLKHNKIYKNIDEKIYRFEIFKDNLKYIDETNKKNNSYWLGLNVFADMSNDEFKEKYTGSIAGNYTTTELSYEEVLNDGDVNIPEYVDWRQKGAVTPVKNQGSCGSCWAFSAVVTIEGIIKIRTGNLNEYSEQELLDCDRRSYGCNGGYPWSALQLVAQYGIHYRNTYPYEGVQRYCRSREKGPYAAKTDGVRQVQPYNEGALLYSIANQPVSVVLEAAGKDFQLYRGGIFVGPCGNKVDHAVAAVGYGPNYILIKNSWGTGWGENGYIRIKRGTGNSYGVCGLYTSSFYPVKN

[3] = biological target: T1, Papain (Carica papaya); experiment: Compound was evaluated for papain inactivation. [I] is the inhibitor concentration; 60-500; format: functional; procedure, shortened: as §1
[4] = biological target: T1, Papain (Carica papaya); experiment: Compound was evaluated for papain inactivation. [I] is the inhibitor concentration; 60-1000; format: functional; procedure, shortened: as §1
[5] = biological target: T1, Papain (Carica papaya); experiment: Compound was evaluated for papain inactivation. [I] is the inhibitor concentration; 0.07-0.58; format: functional; procedure, shortened: as §1
[6] = biological target: T1, Papain (Carica papaya); experiment: Compound was evaluated for papain inactivation. [I] is the inhibitor concentration; 80-160; format: functional; procedure, shortened: as §1
[7] = biological target: T1, Papain (Carica papaya); experiment: Compound was evaluated for papain inactivation. [I] is the inhibitor concentration; 2-30; format: functional; procedure, shortened: as §1
[8] = biological target: T1, Papain (Carica papaya); experiment: Compound was evaluated for papain inactivation. [I] is the inhibitor concentration; 0.05-1.08; format: functional; procedure, shortened: as §1
[9] = biological target: T1, Papain (Carica papaya); experiment: Compound was evaluated for papain inactivation. [I] is the inhibitor concentration; 30-450; format: functional; procedure, shortened: as §1
[10] = biological target: T1, Papain (Carica papaya); experiment: Compound was evaluated for papain inactivation. [I] is the inhibitor concentration; 6-35; format: functional; procedure, shortened: as §1
[11] = biological target: T1, Papain (Carica papaya); experiment: Compound was evaluated for papain inactivation. [I] is the inhibitor concentration; 0.87-10; format: functional; procedure, shortened: as §1
[12] = biological target: T1, Papain (Carica papaya); experiment: Compound was evaluated for papain inactivation. [I] is the inhibitor concentration; 1.42-10; format: functional; procedure, shortened: as §1

In the case of `COC(=O)/C=C/CNC(=O)[C@H](Cc1ccccc1)NC(C)=O`, the kinact/KI [1] is reported as 0.25 M⁻¹ s⁻¹ and the I [2] is reported as 1 mM.
In the case of `CC(=O)NC(Cc1ccccc1)C(=O)NC/C=C/C#N` (stereo unspecified), the kinact/KI [1] is reported as 1.7 M⁻¹ s⁻¹ and the I [3] is reported as 60 µM.
For `CC(=O)NC(Cc1ccccc1)C(=O)NC/C=C/C(N)=O` (stereo unspecified), the kinact/KI [1] was 1.1 M⁻¹ s⁻¹ and the I [4] was 60 µM.
For `COC(=O)/C=C/CNC(=O)[C@@H](CCSC)NC(C)=O`, the kinact/KI [1] was 2.06 M⁻¹ s⁻¹ and the I [5] was 0.07 mM.
With `CC(=O)NC(Cc1ccccc1)C(=O)NC/C=C/c1ccc([N+](=O)[O-])cc1` (stereo unspecified) the I [6] was 80 µM.
`CC(=O)NC(Cc1ccccc1)C(=O)NC/C=C/S(C)(=O)=O` (stereo unspecified) gave a kinact/KI [1] of 18.7 M⁻¹ s⁻¹ and an I [7] of 2 µM.
Work on `COC(=O)/C=C/CNC(=O)[C@@H](CC(C)C)NC(C)=O` yielded a kinact/KI [1] of 2.46 M⁻¹ s⁻¹ and an I [8] of 0.056 mM.
`CC(=O)NC(Cc1ccccc1)C(=O)NC/C=C/C(=O)O` (stereo unspecified) gave a kinact/KI [1] of 5 M⁻¹ s⁻¹ and an I [9] of 30 µM.
Compound `COC(=O)/C=C/CNC(=O)C(Cc1ccccc1)NC(C)=O` (stereo unspecified) has a kinact/KI [1] of 26.1 M⁻¹ s⁻¹ and an I [10] of 6 µM.
`COC(=O)/C=C/CNC(=O)CCc1ccccc1` showed a kinact/KI [1] of 0.23 M⁻¹ s⁻¹ and an I [11] of 0.87 mM.
For `COC(=O)/C=C/CNC(=O)c1ccccc1`, the kinact/KI [1] was 0.05 M⁻¹ s⁻¹ and the I [12] was 1.42 mM.
